# From ChEMBL document CHEMBL4689842, “EUbOPEN Chemogenomics Library wave 1” (2021)
# Tested on: HEK-293T
# Assay: Multiplex assay against HEK293T;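 for Population Tubulin-Different-Phenotype (%): share of the cells with healthy nuclei that show this phenotype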
# Type: toxicity, cell-based
# Details: human
# Method in brief: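 Phenotypes for tubulin, mitochondrial mass and membrane permeability are expressed as per cents of healthy-nucleus cells. Cells were stained live at seeding with Hoechst33342, BioTracker Green Microtubule Cytoskeleton Dye, MitoTracker Red and Annexin V Alexa Fluor 680, then imaged after compound addition on a CQ1 microscope at 37°C and 5% CO2. Machine-learning gating in CellPathfinder separated Hoechst high-intensity objects from normal cells, divided normal cells by nuclear state (healthy, pyknosed, fragmented) and divided pyknosed cells into mitotic or apoptotic.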
# [1] = 12 h, 1 µM, compound concentration 1 uM, replicate 1
# [2] = 12 h, 1 µM, compound concentration 1 uM, replicate 2
# [3] = 12 h, 10 µM, compound concentration 10 uM, replicate 1
# [4] = 12 h, 10 µM, compound concentration 10 uM, replicate 2
# [5] = 24 h, 1 µM, compound concentration 1 uM, replicate 1
# [6] = 24 h, 1 µM, compound concentration 1 uM, replicate 2
# [7] = 24 h, 10 µM, compound concentration 10 uM, replicate 1
# [8] = 24 h, 10 µM, compound concentration 10 uM, replicate 2
# [9] = 48 h, 1 µM, compound concentration 1 uM, replicate 1
# [10] = 48 h, 1 µM, compound concentration 1 uM, replicate 2
# [11] = 48 h, 10 µM, compound concentration 10 uM, replicate 1
# [12] = 48 h, 10 µM, compound concentration 10 uM, replicate 2
structure (smiles),measurement,setting,value
O=C(Nc1ccc(-n2nc(-c3cccnc3)cc2C(F)(F)F)cn1)c1ccc(-c2ccccc2)c(F)c1 [BI 2049],Population Apoptotic (%),[1],46%
same,Population Fragmented Nuclei (%),[1],22%
same,Population Healthy Nuclei (%),[1],24%
same,Population Hoechst High Intensity Objects (%),[1],21%
same,Population Membrane Permeable-Phenotype (%),[1],0%
same,Population Mitochondria Different-Phenotype (%),[1],60%
same,Population Mitotic Cells (%),[1],53%
same,Population Normal (%),[1],78%
same,Population Pyknosed Nuclei (%),[1],53%
same,Population Tubulin-Different-Phenotype (%),[1],10%
same,Total Cell Count,[1],147
same,Population Apoptotic (%),[2],3%
same,Population Fragmented Nuclei (%),[2],11%
same,Population Healthy Nuclei (%),[2],37%
same,Population Hoechst High Intensity Objects (%),[2],2%
same,Population Membrane Permeable-Phenotype (%),[2],3%
same,Population Mitochondria Different-Phenotype (%),[2],8%
same,Population Mitotic Cells (%),[2],96%
same,Population Normal (%),[2],97%
same,Population Pyknosed Nuclei (%),[2],51%
same,Population Tubulin-Different-Phenotype (%),[2],1%
same,Total Cell Count,[2],166
same,Population Apoptotic (%),[3],63%
same,Population Fragmented Nuclei (%),[3],12%
same,Population Healthy Nuclei (%),[3],23%
same,Population Hoechst High Intensity Objects (%),[3],11%
same,Population Membrane Permeable-Phenotype (%),[3],3%
same,Population Mitochondria Different-Phenotype (%),[3],90%
same,Population Mitotic Cells (%),[3],36%
same,Population Normal (%),[3],88%
same,Population Pyknosed Nuclei (%),[3],64%
same,Population Tubulin-Different-Phenotype (%),[3],65%
same,Total Cell Count,[3],254
same,Population Apoptotic (%),[4],12%
same,Population Fragmented Nuclei (%),[4],5%
same,Population Healthy Nuclei (%),[4],47%
same,Population Hoechst High Intensity Objects (%),[4],3%
same,Population Membrane Permeable-Phenotype (%),[4],9%
same,Population Mitochondria Different-Phenotype (%),[4],15%
same,Population Mitotic Cells (%),[4],88%
same,Population Normal (%),[4],96%
same,Population Pyknosed Nuclei (%),[4],47%
same,Population Tubulin-Different-Phenotype (%),[4],13%
same,Total Cell Count,[4],276
same,Population Apoptotic (%),[5],65%
same,Population Fragmented Nuclei (%),[5],25%
same,Population Healthy Nuclei (%),[5],30%
same,Population Hoechst High Intensity Objects (%),[5],26%
same,Population Membrane Permeable-Phenotype (%),[5],6%
same,Population Mitochondria Different-Phenotype (%),[5],59%
same,Population Mitotic Cells (%),[5],34%
same,Population Normal (%),[5],73%
same,Population Pyknosed Nuclei (%),[5],43%
same,Population Tubulin-Different-Phenotype (%),[5],31%
same,Total Cell Count,[5],143
same,Population Apoptotic (%),[6],12%
same,Population Fragmented Nuclei (%),[6],7%
same,Population Healthy Nuclei (%),[6],73%
same,Population Hoechst High Intensity Objects (%),[6],4%
same,Population Membrane Permeable-Phenotype (%),[6],3%
same,Population Mitochondria Different-Phenotype (%),[6],6%
same,Population Mitotic Cells (%),[6],87%
same,Population Normal (%),[6],95%
same,Population Pyknosed Nuclei (%),[6],19%
same,Population Tubulin-Different-Phenotype (%),[6],4%
same,Total Cell Count,[6],212
same,Population Apoptotic (%),[7],60%
same,Population Fragmented Nuclei (%),[7],12%
same,Population Healthy Nuclei (%),[7],27%
same,Population Hoechst High Intensity Objects (%),[7],13%
same,Population Membrane Permeable-Phenotype (%),[7],3%
same,Population Mitochondria Different-Phenotype (%),[7],82%
same,Population Mitotic Cells (%),[7],39%
same,Population Normal (%),[7],86%
same,Population Pyknosed Nuclei (%),[7],60%
same,Population Tubulin-Different-Phenotype (%),[7],53%
same,Total Cell Count,[7],266
same,Population Apoptotic (%),[8],5%
same,Population Fragmented Nuclei (%),[8],6%
same,Population Healthy Nuclei (%),[8],64%
same,Population Hoechst High Intensity Objects (%),[8],2%
same,Population Membrane Permeable-Phenotype (%),[8],6%
same,Population Mitochondria Different-Phenotype (%),[8],14%
same,Population Mitotic Cells (%),[8],94%
same,Population Normal (%),[8],97%
same,Population Pyknosed Nuclei (%),[8],29%
same,Population Tubulin-Different-Phenotype (%),[8],23%
same,Total Cell Count,[8],339
same,Population Apoptotic (%),[9],54%
same,Population Fragmented Nuclei (%),[9],27%
same,Population Healthy Nuclei (%),[9],35%
same,Population Hoechst High Intensity Objects (%),[9],18%
same,Population Membrane Permeable-Phenotype (%),[9],2%
same,Population Mitochondria Different-Phenotype (%),[9],20%
same,Population Mitotic Cells (%),[9],46%
same,Population Normal (%),[9],81%
same,Population Pyknosed Nuclei (%),[9],37%
same,Population Tubulin-Different-Phenotype (%),[9],14%
same,Total Cell Count,[9],166
same,Population Apoptotic (%),[10],11%
same,Population Fragmented Nuclei (%),[10],7%
same,Population Healthy Nuclei (%),[10],83%
same,Population Hoechst High Intensity Objects (%),[10],2%
same,Population Mitochondria Different-Phenotype (%),[10],3%
same,Population Mitotic Cells (%),[10],88%
same,Population Normal (%),[10],97%
same,Population Pyknosed Nuclei (%),[10],8%
same,Population Tubulin-Different-Phenotype (%),[10],6%
same,Total Cell Count,[10],420
same,Population Apoptotic (%),[11],55%
same,Population Fragmented Nuclei (%),[11],14%
same,Population Healthy Nuclei (%),[11],28%
same,Population Hoechst High Intensity Objects (%),[11],18%
same,Population Membrane Permeable-Phenotype (%),[11],1%
same,Population Mitochondria Different-Phenotype (%),[11],52%
same,Population Mitotic Cells (%),[11],44%
same,Population Normal (%),[11],81%
same,Population Pyknosed Nuclei (%),[11],56%
same,Population Tubulin-Different-Phenotype (%),[11],40%
same,Total Cell Count,[11],298
same,Population Apoptotic (%),[12],7%
same,Population Fragmented Nuclei (%),[12],6%
same,Population Healthy Nuclei (%),[12],82%
same,Population Hoechst High Intensity Objects (%),[12],2%
same,Population Membrane Permeable-Phenotype (%),[12],5%
same,Population Mitochondria Different-Phenotype (%),[12],4%
same,Population Mitotic Cells (%),[12],92%
same,Population Normal (%),[12],97%
same,Population Pyknosed Nuclei (%),[12],10%
same,Population Tubulin-Different-Phenotype (%),[12],21%
same,Total Cell Count,[12],633
